Laboratory results from ChEMBL document CHEMBL1212920, “Discovery of 6-(aminomethyl)-5-(2,4-dichlorophenyl)-7-methylimidazo[1,2-a]pyrimidine-2-carboxamides as potent, selective dipeptidyl peptidase-4 (DPP4) inhibitors” (J Med Chem, 2010).
One block for each compound: values may come before it.

Key:
hERG (KCNH2) = hERG (KCNH2) (Homo sapiens, UniProt Q12809); experiment: Inhibition of human ERG at 10 uM
[1] = Membrane permeability by PAMPA assay; assay type: ADME; conditions: read-out: permeability
[2] = Half life in dog at 5 umol/kg, intra arterial and 2 umol/kg, po; assay type: ADME, organism-based, Canis lupus familiaris; conditions: in vivo
[3] = Cmax in rat at 5 umol/kg, intra arterial and 2 umol/kg, po after 0.6 hrs; assay type: ADME, organism-based; set-up: dose 5 umol/kg, route oral; conditions: in vivo
Method in brief: (§1)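 Rat pharmacokinetics after a 5 μmol/kg intraarterial dose and a 2 μmol/kg oral dose, with water as vehicle. Urine collected over 24 h and the fraction of dose excreted as unchanged parent measured. Terminal half-life estimated after intraarterial dosing.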

[4] = Drug excretion in dog urine at 5 umol/kg, intra arterial and 2 umol/kg, po; assay type: ADME, organism-based, Canis lupus familiaris; conditions: read-out: Activity
Canis familiaris = experiment: Volume of distribution at steady state in dog at 5 umol/kg, intra arterial and 2 umol/kg, po; assay type: ADME, organism-based, Canis lupus familiaris; conditions: in vivo
[5] = Drug excretion in rat urine at 5 umol/kg, intra arterial and 2 umol/kg, po; assay type: ADME, organism-based; conditions: read-out: Activity; method in brief: as §1
[6] = Clearance in iv dosed rat; assay type: ADME, organism-based; conditions: in vivo; method in brief: as §1
Rattus norvegicus = experiment: Volume of distribution at steady state in rat at 5 umol/kg, intra arterial and 2 umol/kg, po; assay type: ADME, organism-based; conditions: in vivo; method in brief: as §1
[7] = Clearance in iv dosed dog; assay type: ADME, organism-based, Canis lupus familiaris; conditions: in vivo
[8] = Half life in rat at 5 umol/kg, intra arterial and 2 umol/kg, po; assay type: ADME, organism-based; conditions: in vivo; method in brief: as §1
[9] = Oral bioavailability in dog at 2 umol/kg, po; assay type: ADME, organism-based, Canis lupus familiaris; conditions: in vivo
Mus musculus [10] = experiment: Antidiabetic activity in ob/ob mouse assessed as reduction in blood glucose level at 3 umol/kg, po administered 1 hr prior to glucose challenge by oral glucose tolerance test; assay type: functional; set-up: scale not given: the % may be the effect or the level left
Method in brief: (§2)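 Male ob/ob mice, 13-14 weeks old, fed a 10% fat diet, fasted overnight. Given vehicle (water) or inhibitor orally at -60 min, then oral glucose 2 g/kg at 0 min. Tail bleeds into EDTA tubes at -60, 0, 15, 30, 60, 90 and 120 min. Plasma glucose read by glucometer, insulin by mouse ELISA. Mean of 12-24 mice/group; one-way ANOVA with Dunnett's test.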

Mus musculus [11] = experiment: Antidiabetic activity in ob/ob mouse assessed as reduction in blood glucose level at 1 umol/kg, po administered 1 hr prior to glucose challenge by oral glucose tolerance test; assay type: functional; set-up: scale not given: the % may be the effect or the level left; method in brief: as §2
[12] = AUC (0 to infinity) in rat at 5 umol/kg, intra arterial and 2 umol/kg, po; assay type: ADME, organism-based; set-up: dose 5 umol/kg, route oral, time infinity; conditions: plasma; method in brief: as §1
[13] = Oral bioavailability in rat at 2 umol/kg, po; assay type: ADME, organism-based; conditions: in vivo; method in brief: as §1
Dipeptidyl peptidase 8 = Dipeptidyl peptidase 8 (Homo sapiens, UniProt Q6V1X1); experiment: Inhibition of human DPP8
Sequence of Dipeptidyl peptidase 8 (Q6V1X1 whole entry): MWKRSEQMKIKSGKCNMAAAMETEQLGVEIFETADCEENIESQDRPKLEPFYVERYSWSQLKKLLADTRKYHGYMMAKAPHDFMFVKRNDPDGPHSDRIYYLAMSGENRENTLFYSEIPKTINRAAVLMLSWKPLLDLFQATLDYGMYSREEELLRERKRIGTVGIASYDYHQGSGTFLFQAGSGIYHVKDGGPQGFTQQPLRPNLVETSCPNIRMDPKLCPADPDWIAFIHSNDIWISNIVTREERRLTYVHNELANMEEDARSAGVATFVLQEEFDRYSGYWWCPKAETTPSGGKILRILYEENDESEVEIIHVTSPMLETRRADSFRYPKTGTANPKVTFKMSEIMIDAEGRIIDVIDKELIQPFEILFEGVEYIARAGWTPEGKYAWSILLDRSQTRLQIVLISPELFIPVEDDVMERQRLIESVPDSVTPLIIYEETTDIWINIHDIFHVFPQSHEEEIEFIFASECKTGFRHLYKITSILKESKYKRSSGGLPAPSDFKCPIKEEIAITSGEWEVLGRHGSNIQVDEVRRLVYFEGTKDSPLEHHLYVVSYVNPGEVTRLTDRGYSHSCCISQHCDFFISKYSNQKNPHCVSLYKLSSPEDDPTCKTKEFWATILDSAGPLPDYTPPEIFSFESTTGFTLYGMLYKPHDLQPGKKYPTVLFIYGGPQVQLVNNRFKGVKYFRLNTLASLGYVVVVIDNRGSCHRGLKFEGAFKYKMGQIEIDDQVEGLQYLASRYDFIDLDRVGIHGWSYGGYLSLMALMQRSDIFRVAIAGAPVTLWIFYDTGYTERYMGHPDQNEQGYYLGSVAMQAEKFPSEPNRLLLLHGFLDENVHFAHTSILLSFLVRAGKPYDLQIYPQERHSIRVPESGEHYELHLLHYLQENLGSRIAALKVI

Dipeptidyl peptidase 9 = Dipeptidyl peptidase 9 (Homo sapiens, UniProt Q86TI2); experiment: Inhibition of human DPP9
Sequence of Dipeptidyl peptidase 9 (Q86TI2 whole entry): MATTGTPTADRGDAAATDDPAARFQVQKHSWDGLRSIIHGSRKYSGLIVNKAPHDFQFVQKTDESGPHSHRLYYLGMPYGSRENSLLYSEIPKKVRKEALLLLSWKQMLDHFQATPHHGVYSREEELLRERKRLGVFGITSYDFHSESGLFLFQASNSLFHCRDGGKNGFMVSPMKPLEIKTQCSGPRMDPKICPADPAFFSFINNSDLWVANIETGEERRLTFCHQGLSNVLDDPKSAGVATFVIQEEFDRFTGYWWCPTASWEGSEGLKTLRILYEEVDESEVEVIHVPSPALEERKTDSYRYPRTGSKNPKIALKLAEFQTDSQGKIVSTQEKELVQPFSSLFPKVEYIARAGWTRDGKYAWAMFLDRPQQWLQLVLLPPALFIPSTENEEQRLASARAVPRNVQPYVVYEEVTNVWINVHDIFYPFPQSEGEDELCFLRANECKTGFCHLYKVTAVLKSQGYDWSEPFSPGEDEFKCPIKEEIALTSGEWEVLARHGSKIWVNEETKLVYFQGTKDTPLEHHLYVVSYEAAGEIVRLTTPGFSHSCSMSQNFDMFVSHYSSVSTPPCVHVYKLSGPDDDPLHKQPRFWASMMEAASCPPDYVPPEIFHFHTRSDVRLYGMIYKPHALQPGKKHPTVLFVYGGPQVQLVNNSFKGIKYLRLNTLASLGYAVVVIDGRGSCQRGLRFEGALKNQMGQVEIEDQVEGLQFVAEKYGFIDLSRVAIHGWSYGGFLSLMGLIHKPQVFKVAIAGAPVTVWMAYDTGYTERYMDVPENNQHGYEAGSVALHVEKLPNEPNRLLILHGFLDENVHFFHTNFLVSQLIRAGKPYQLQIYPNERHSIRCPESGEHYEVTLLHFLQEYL

[14] = Cmax in ob/ob mouse at 3 mg/kg, po after 1 hr; assay type: ADME, organism-based; set-up: dose 3 mg/kg, route oral; conditions: in vivo
[15] = Permeability across human Caco-2 cells; assay type: ADME, cell-based; conditions: read-out: permeability
Mus musculus [16] = experiment: In vivo inhibition of DPP4 activity in ob/ob mouse plasma at 3 umol/kg, po; assay type: functional
Mus musculus [17] = experiment: Antidiabetic activity in ob/ob mouse assessed as increase in insulin level at 1 umol/kg, po administered 1 hr prior to glucose challenge by oral glucose tolerance test; assay type: functional; method in brief: as §2
Mus musculus [18] = experiment: Antidiabetic activity in ob/ob mouse assessed as increase in insulin level at 3 umol/kg, po administered 1 hr prior to glucose challenge by oral glucose tolerance test; assay type: functional; method in brief: as §2
Mus musculus [19] = experiment: In vivo inhibition of DPP4 activity in ob/ob mouse plasma at 1 umol/kg, po; assay type: functional

Sequence of hERG (KCNH2) (Q12809 whole entry): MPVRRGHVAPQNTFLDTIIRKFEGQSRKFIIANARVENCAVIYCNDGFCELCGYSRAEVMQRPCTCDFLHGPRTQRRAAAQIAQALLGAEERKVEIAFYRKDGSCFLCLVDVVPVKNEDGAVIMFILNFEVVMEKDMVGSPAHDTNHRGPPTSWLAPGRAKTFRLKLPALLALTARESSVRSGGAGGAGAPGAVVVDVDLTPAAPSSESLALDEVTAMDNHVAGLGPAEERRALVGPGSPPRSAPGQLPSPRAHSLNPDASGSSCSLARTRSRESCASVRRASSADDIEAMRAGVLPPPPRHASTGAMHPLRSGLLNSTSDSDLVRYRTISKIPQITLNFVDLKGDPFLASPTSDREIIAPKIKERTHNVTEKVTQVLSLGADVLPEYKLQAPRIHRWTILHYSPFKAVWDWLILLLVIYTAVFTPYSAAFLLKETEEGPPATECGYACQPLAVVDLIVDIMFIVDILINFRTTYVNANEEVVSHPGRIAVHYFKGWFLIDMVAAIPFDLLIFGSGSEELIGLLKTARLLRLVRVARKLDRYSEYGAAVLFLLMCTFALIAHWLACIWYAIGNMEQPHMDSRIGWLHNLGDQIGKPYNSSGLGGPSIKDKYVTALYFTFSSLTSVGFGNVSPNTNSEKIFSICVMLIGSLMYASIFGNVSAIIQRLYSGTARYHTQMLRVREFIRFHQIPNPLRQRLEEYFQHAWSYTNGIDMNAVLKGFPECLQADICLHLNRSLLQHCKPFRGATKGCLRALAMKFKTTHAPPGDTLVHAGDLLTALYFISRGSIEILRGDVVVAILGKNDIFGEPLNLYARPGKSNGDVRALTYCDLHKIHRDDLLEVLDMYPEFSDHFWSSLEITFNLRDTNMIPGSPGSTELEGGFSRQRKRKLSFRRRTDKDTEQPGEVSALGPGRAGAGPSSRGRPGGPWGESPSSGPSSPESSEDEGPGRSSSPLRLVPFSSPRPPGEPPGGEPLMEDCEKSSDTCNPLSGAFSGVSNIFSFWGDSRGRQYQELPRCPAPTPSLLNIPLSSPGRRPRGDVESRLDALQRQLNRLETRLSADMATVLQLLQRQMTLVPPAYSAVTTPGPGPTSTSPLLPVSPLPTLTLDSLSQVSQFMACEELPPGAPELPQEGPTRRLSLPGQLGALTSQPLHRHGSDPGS

SMILES: Cc1nc2nc(-c3ccccc3)cn2c(-c2ccc(Cl)cc2Cl)c1CN
inhibition at 10 µM (hERG (KCNH2)): 74%

SMILES: CCOC(=O)c1cn2c(-c3ccc(Cl)cc3Cl)c(CN)c(C)nc2n1
inhibition at 10 µM (hERG (KCNH2)): 23%

Papp [1]: 51.8 ×10⁻⁶ cm/s
SMILES: Cc1nc2nc(C(=O)N3CCCC3)cn2c(-c2ccc(Cl)cc2Cl)c1CN

half-life [2]: 276 min
Cmax [3]: 324 nM
dose excreted [4]: 41%
Vdss (Canis familiaris): 1.5 L/kg
dose excreted [5]: 56%
clearance [6]: 25.4 mL/min/kg
Vdss (Rattus norvegicus): 1.3 L/kg
clearance [7]: 7.9 mL/min/kg
half-life [8]: 96 min
bioavailability [9]: 76%
Papp [1]: 46.4 ×10⁻⁶ cm/s
AUC(0-inf) [12]: 0.714 µM·h
bioavailability [13]: 54%
SMILES: Cc1nc2nc(C(=O)N3CCOCC3)cn2c(-c2ccc(Cl)cc2Cl)c1CN
Activity (Mus musculus [10]): 63%
Activity (Mus musculus [11]): 66%

Ki (Dipeptidyl peptidase 8): > 10 µM
Ki (Dipeptidyl peptidase 9): > 10 µM
SMILES: Cc1nc2nc(C(=O)NC3CCN(C(C)C)CC3)cn2c(-c2ccc(Cl)cc2Cl)c1CN

Ki (Dipeptidyl peptidase 9): > 30 µM
SMILES: Cc1nc2nc(C(=O)NCCN3CCCCC3)cn2c(-c2ccc(Cl)cc2Cl)c1CN

Cmax [14]: 45 nM
Papp [15]: < 1.5 ×10⁻⁶ cm/s
SMILES: Cc1nc2nc(C(=O)N3CC[C@H](NS(C)(=O)=O)C3)cn2c(-c2ccc(Cl)cc2Cl)c1CN

dose excreted [5]: 4.4%
clearance [6]: 43.2 mL/min/kg
Vdss (Rattus norvegicus): 3.9 L/kg
half-life [8]: 126 min
Papp [1]: 66.9 ×10⁻⁶ cm/s
bioavailability [13]: 64%
SMILES: CCn1nccc1NC(=O)c1cn2c(-c3ccc(Cl)cc3Cl)c(CN)c(C)nc2n1
inhibition in vivo at 3 µmol/kg (Mus musculus [16]): 52.8%
inhibition at 10 µM (hERG (KCNH2)): 31%
Activity (Mus musculus [17]): 93%
Activity (Mus musculus [18]): 129%
Activity (Mus musculus [10]): 58%
Activity (Mus musculus [11]): 40%
inhibition in vivo at 1 µmol/kg (Mus musculus [19]): 62%
